# The source made the active and inactive calls. The calls are words filed in the database; no cut-off is given here.
# What was measured:
# [1] = target: BDNF/NT-3 growth factors receptor (Rattus norvegicus) (UniProt Q63604); experiment: Agonist activity at TrkB in E17 rat primary cortical neurons by immunoblotting; type: functional, cell-based; details: Cerebral cortex neuron
# [2] = target: BDNF/NT-3 growth factors receptor (Rattus norvegicus) (UniProt Q63604); experiment: Agonist activity at TrkB in E17 rat primary cortical neurons assessed as AKT phosphorylation at Ser 473 at 500 nM after 15 mins by ELISA; type: functional, cell-based; details: Cerebral cortex neuron
# [3] = target: BDNF/NT-3 growth factors receptor (Rattus norvegicus) (UniProt Q63604); experiment: Agonist activity at TrkB in E17 rat primary cortical neurons assessed as TrkB phosphorylation at 817 at 500 nM after 15 mins by immunoblotting; type: functional, cell-based; details: Cerebral cortex neuron
# Outline: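 Rat cortical neurons from E17 embryos, 13 DIV, were treated with 500 nM compound for 15 min. Lysates were run on 10% SDS-PAGE and immunoblotted with p-TrkB Y817 antibody at 1:20,000–40,000.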
# [4] = target: BDNF/NT-3 growth factors receptor (Rattus norvegicus) (UniProt Q63604); experiment: Agonist activity at TrkB in E17 rat primary cortical neurons assessed as AKT phosphorylation at Ser 473 at 500 nM after 15 mins by ELISA relative to control; type: functional, cell-based; details: Cerebral cortex neuron
# [5] = target: BDNF/NT-3 growth factors receptor (Rattus norvegicus) (UniProt Q63604); experiment: Agonist activity at TrkB in E17 rat primary rat cortical neurons assessed as AKT phosphorylation at Ser 473 at 500 nM after 15 mins by ELISA; type: functional
# [6] = target: BDNF/NT-3 growth factors receptor (Rattus norvegicus) (UniProt Q63604); experiment: […] in E17 rat primary cortical neurons at 500 nM after 15 mins by immunoblotting; details: Cerebral cortex neuron
# Outline: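 Primary cortical neurons from E17 rat embryos, 13 DIV, exposed to compound at 500 nM for 15 min. Lysates resolved on 10% SDS-PAGE and immunoblotted for phospho-TrkB (p-TrkB Y817 antibody, 1:20,000–40,000) alongside other signalling antibodies.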
# Mus musculus = experiment: Neuroprotective activity in C57BL/6J mouse assessed as inhibition of kainic acid-induced caspase 3 activation in hippocampus region at 5 mg/kg, po administered 2 to 8 hrs prior to kainic acid challenge measured after 2 hrs by immunoblotting; type: functional, organism-based; parameters: dose 5 mg/kg
# Outline: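 C57BL/6J mice dosed orally by gavage at 5 mg/kg. Kainic acid 20 mg/kg i.p. given at 0, 2 or 6 h after dosing. Mice killed 2 h after kainic acid; hippocampal lysates immunoblotted with anti-p-TrkB and anti-active caspase-3.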
# Chain of BDNF/NT-3 growth factors receptor (Rattus norvegicus) (Q63604 whole entry): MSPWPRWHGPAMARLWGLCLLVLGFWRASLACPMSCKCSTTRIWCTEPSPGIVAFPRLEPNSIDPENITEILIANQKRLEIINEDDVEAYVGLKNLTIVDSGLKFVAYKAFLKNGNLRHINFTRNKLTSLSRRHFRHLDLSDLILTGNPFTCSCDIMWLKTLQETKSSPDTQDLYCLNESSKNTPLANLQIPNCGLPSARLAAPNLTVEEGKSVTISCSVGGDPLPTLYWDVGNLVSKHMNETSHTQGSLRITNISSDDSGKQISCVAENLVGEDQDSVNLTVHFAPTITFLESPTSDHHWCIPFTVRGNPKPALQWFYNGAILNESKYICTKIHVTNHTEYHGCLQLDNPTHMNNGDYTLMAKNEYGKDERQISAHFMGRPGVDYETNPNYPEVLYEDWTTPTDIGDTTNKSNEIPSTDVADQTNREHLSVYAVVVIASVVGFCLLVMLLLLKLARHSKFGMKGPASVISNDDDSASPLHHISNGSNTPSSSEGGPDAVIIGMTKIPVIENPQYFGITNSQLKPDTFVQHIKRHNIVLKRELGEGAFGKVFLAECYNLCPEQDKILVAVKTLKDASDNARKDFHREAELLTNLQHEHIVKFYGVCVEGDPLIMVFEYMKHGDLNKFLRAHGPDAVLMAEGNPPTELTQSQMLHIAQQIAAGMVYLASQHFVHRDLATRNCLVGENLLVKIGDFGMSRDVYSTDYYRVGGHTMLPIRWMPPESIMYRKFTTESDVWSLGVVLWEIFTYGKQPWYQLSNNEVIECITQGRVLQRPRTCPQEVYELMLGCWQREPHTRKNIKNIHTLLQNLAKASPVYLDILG
SMILES,Activity [2],further results
COc1ccc2c(=O)cc(-c3ccccc3)oc2c1OC,inactive,Activity [1]: Active
O=c1cc(-c2cccc(O)c2)oc2c(O)c(O)ccc12,,Activity [3]: Active; fold change (FC) [4]: 2
O=c1cc(-c2ccccc2)oc2cccc(O)c12,inactive,
O=c1cc(-c2ccccc2)oc2cc(O)c(O)cc12,Active,
O=c1cc(-c2ccccc2)oc2cc(O)c(O)c(O)c12,inactive,
O=c1cc(-c2ccc(F)cc2)[nH]c2c(O)c(O)ccc12,,Activity [5]: inactive
O=c1cc(-c2ccccc2)[nH]c2c(O)c(O)ccc12,,Activity [5]: inactive
O=c1cc(-c2ccc(O)cc2)oc2ccccc12,inactive,
O=c1cc(-c2ccccc2O)oc2ccccc12,inactive,
O=c1c(O)c(-c2ccc(O)c(O)c2)oc2c(O)c(O)cc(O)c12,,inhibition [6]: Active
O=c1cc(-c2ccc(O)c(O)c2)oc2cc(O)ccc12,inactive,
O=c1cc(-c2cccc(O)c2)oc2cc(O)ccc12,Active,Activity [3]: Active
O=c1cc(-c2ccc(O)cc2)oc2c(O)c(O)ccc12,,Activity [3]: Active
COc1cccc(-c2cc(=O)c3ccccc3o2)c1OC,inactive,
O=c1cc(-c2ccccc2)oc2c(O)c(O)cc(O)c12,Active,Activity [3]: Active
O=c1cc(-c2ccc(O)cc2O)oc2ccccc12,inactive,
COc1ccccc1-c1cc2ccc(O)cc2oc1=O,inactive,
COc1c(O)ccc2c(=O)c(-c3ccc(Cl)cc3)coc12,inactive,
COc1cc(-c2oc3cc(O)ccc3c(=O)c2O)cc(OC)c1OC,inactive,
O=c1cc(-c2ccccc2O)oc2c(O)c(O)ccc12,Active,Activity [3]: Active
O=c1c(O)c(-c2ccccc2O)oc2c(O)c(O)ccc12,Active,Activity [3]: Active
O=c1cc(-c2ccccc2)oc2cc(O)ccc12,inactive,
COc1cccc(-c2oc3ccccc3c(=O)c2OC)c1,inactive,
C[S+](C)[O-],inactive,

SMILES,Activity [2],further results
O=c1c(O)c(-c2ccccc2)oc2ccccc12,inactive,
COc1cccc(-c2cc(=O)c3ccc(O)cc3o2)c1,inactive,
O=c1cc(-c2cc(O)cc(O)c2)oc2ccccc12,inactive,
O=c1c(O)c(-c2cccc(O)c2)oc2ccccc12,inactive,
COc1ccc(-c2cc(=O)c3ccc(O)cc3o2)cc1,inactive,Activity [3]: Active
O=c1cc(-c2cccc(O)c2)oc2cc(O)c(O)cc12,Active,
O=c1c(O)c(-c2ccccc2)oc2cc(O)ccc12,Active,Activity [3]: Active
O=c1cc(-c2ccccc2)oc2cc(O)cc(O)c12,inactive,
C=C(C)[C@H]1CN[C@H](C(=O)O)[C@H]1CC(=O)O,,inhibition (Mus musculus): Active
O=c1cc(-c2ccccc2)oc2ccc(O)cc12,inactive,
COc1ccc2c(=O)cc(-c3ccccc3)oc2c1O,Active,Activity [3]: Active; Activity [1]: Active
O=c1cc(-c2cncnc2)oc2c(O)c(O)ccc12,,Activity [5]: Active
O=c1cc(-c2ccccc2)oc2ccccc12,inactive,
O=c1c(-c2ccccc2)coc2cc(O)ccc12,inactive,
O=c1cc(-c2cccc(O)c2O)oc2ccccc12,inactive,
COc1ccc(-c2c(C)c3ccc(O)cc3oc2=O)cc1,inactive,
O=c1cc(-c2cccc(O)c2)oc2c1ccc1ccccc12,inactive,
O=c1cc(-c2ccc(O)c(O)c2)oc2ccccc12,inactive,
COc1cccc(-c2cc(=O)c3ccc(OC)cc3o2)c1,inactive,
O=c1c(O)c(-c2cccc(O)c2)oc2cc(O)ccc12,inactive,
O=c1c(O)c(-c2ccccc2O)oc2ccccc12,inactive,
O=c1cc(-c2cccc(O)c2)oc2ccccc12,inactive,
O=c1cc(-c2ccccc2)oc2ccc(O)c(O)c12,inactive,

# Source: ChEMBL document CHEMBL1800034, “A synthetic 7,8-dihydroxyflavone derivative promotes neurogenesis and exhibits potent antidepressant effect” (J Med Chem, 2010)
